In ChEMBL document CHEMBL5365541, “Designing peptide amphiphiles as novel antibacterials and antibiotic adjuvants against gram-negative bacteria” (Bioorg Med Chem, 2023):
Values after ≈ are worked out from the molar mass of the structure shown. Active and inactive are the calls of the source. The rule behind the calls is not given here. Starred links: 1 amine or outer side, 2 acyl side, 3 side chain; linkers in the order of their positions; H or OH if unused. Non-standard residues stand in square brackets, D forms with d. Residues, ends and D or L forms follow the SMILES beside them. X1 = CCCCCCCCCCCCCCCCN([C@@H](CCCCN)C(=O)[*:2])[*:1]; X2 = CCCCCCCCCCCCCCCCN([C@@H](C)C(=O)[*:2])[*:1]

Assays:
Escherichia coli [1] = experiment: Synergistic antibacterial activity against Escherichia coli K12 incubated for 20 to 24 hrs in presence of vancomycin by checkerboard broth microdilution assay; type: functional; conditions: time 20-24 hrs
How it was run: (§1)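 Checkerboard broth microdilution. E. coli K12 or A. baumannii clinical isolate grown to mid-log (OD ~0.8) and diluted to ~10^5 CFU/mL in MHB. Two-fold dilutions of rifampicin or vancomycin run across the plate against two-fold PA dilutions down it. Incubated 20–24 h at 37 °C, OD read at 470 nm. FICi calculated from the combination MICs.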

[2] = Retention time of the compound by RP-HPLC analysis; type: physicochemical
How it was run: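 Reverse-phase HPLC, linear gradient 0–100% acetonitrile in water with 0.1% TFA over 20 min; retention time recorded.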

Acinetobacter baumannii [3] = experiment: Antibacterial activity against Acinetobacter baumannii incubated for 20 to 24 hrs by broth microdilution method; type: functional; conditions: time 20-24 hrs
How it was run: (§2)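 Broth microdilution: colonies suspended directly to 1.5×10^8 CFU/mL (0.5 McFarland), then diluted in Mueller–Hinton broth to ~10^5 CFU/mL final. PA stock 1 mg/mL in water, pH 7, serially diluted in MHB. Plates incubated 20–24 h at 37 °C. MIC = lowest concentration inhibiting growth, read as OD600 with optional 1% TTC staining. Triplicate.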

Escherichia coli [4] = experiment: Antibacterial activity against Escherichia coli K12 incubated for 20 to 24 hrs by broth microdilution method; type: functional; conditions: time 20-24 hrs; how it was run: as §2
Staphylococcus aureus [5] = experiment: Antibacterial activity against methicillin-resistant Staphylococcus aureus JE2 incubated for 20 to 24 hrs by broth microdilution method; type: functional; conditions: time 20-24 hrs
How it was run: (§3)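 Broth microdilution in MHB: direct colony suspension at 0.5 McFarland diluted to ~10^5 CFU/mL final; peptide stock 1 mg/mL in water at pH 7, serially diluted. Incubated 20-24 h at 37 °C; MIC taken as the lowest concentration inhibiting growth (OD 600 nm, 1% TTC stain); triplicate; vancomycin and gentamicin as positive controls.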

Staphylococcus aureus [6] = experiment: Antibacterial activity against methicillin-resistant Staphylococcus aureus 13C incubated for 20 to 24 hrs by broth microdilution method; type: functional; conditions: time 20-24 hrs; how it was run: as §3
Escherichia coli [7] = experiment: Synergistic antibacterial activity against Escherichia coli K12 assessed as fractional inhibitory concentration index incubated for 20 to 24 hrs in presence of vancomycin by checkerboard broth microdilution assay; type: functional; conditions: time 20-24 hrs; how it was run: as §1
Acinetobacter baumannii [8] = experiment: Synergistic antibacterial activity against Acinetobacter baumannii assessed as fractional inhibitory concentration index incubated for 20 to 24 hrs in presence of vancomycin by checkerboard broth microdilution assay; type: functional; conditions: time 20-24 hrs; how it was run: as §1
Cell membrane [9] = experiment: Induction of inner membrane permeability in Escherichia coli K12 at 2 times FICI in presence of vancomycin by propidium iodide staining based spectrofluorometry; type: subcellular; conditions: dose 2.0 µg/ml
How it was run: (§4)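 E. coli K12 grown in MHB to mid-log, washed twice in PBS, and diluted to 10^6 CFU/mL in 5 mM HEPES + glucose. Cells preincubated with […] at least 15 min at 37 °C. Then treated with agent at 1/8, 1× or 2× MIC, or with PA–vancomycin 1:1. Fluorescence read at ex 535 / em 615 nm. Polymyxin B as positive control; untreated cells as negative control.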

Cell membrane [10] = experiment: Induction of inner membrane permeability in Escherichia coli K12 at 4 ug/mL by propidium iodide staining based spectrofluorometry; type: subcellular; conditions: dose 4.0 µg/ml; how it was run: as §4
Cell membrane [11] = experiment: Induction of inner membrane permeability in Escherichia coli K12 by propidium iodide staining based spectrofluorometry; type: subcellular; conditions: dose 4-64 µg/ml; how it was run: as §4
Cell membrane [12] = experiment: Induction of inner membrane permeability in Escherichia coli K12 at FICI in presence of vancomycin by propidium iodide staining based spectrofluorometry; type: subcellular; conditions: dose 4.0 µg/ml; how it was run: as §4
Staphylococcus aureus [13] = experiment: Antibacterial activity against methicillin resistant Staphylococcus aureus JE2 assessed as fold increase in MIC after 21 days in presence of vancomycin by broth microdilution method relative to MIC before 21 days; type: functional; conditions: time 21 day
Staphylococcus aureus [14] = experiment: Antibacterial activity against methicillin resistant Staphylococcus aureus JE2 assessed as fold increase in MIC after 21 days by broth microdilution method relative to MIC before 21 days; type: functional; conditions: time 21 day
HEK293 = experiment: Cytotoxicity against HEK293 cells assessed as reduction in cell viability at 64 to 256 ug/ml incubated for 24 hrs by XTT assay; type: toxicity, cell-based; conditions: human, hek293, 24 h, dose 64-256 µg/ml
How it was run: (§5)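 HEK-293 cells, passages 3–8, seeded at 5×10^4 per well and preincubated 24 h at 37 °C, 5% CO2. Medium replaced with serially diluted PA, final 8–256 µg/mL, for 24 h, in triplicate. XTT reagent (0.5 mg/mL) added for 4 h at 37 °C, then absorbance read at 600 nm.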

[15] = Hemolytic activity in human red blood cells assessed as hemolysis at 8 ug/ml incubated for 60 min relative to control; type: toxicity, cell-based, Erythrocyte; conditions: at 8 µg/mL, read-out: Activity
How it was run: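 Washed human RBCs at 0.25×10^8 cells/mL final in PBS, mixed with PA (stocks 16–1024 µg/mL, equal volume). Shaken 10 min, then incubated 60 min at 37 °C, 5% CO2. Cells pelleted at 1000 × g; supernatant hemoglobin read at OD405. 5% Triton X-100 taken as 100% hemolysis; water as negative control.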

[16] = Self assembly property of the compound assessed as zeta potential at 250 ug/mL at pH 7 measured after 2 hrs; type: physicochemical; conditions: pH 7, 2 h, dose 250 µg/ml
How it was run: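 Peptide self-assembled at 1 mg/mL, pH 7, annealed 2 h at 80 °C, and aged overnight. Diluted to 250 µg/mL in water; zeta potential measured at 25 °C.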

[17] = Self assembly property of the compound assessed as formation of micelles at 1 mg/ml incubated overnight by transmission electron microscopy; type: physicochemical
How it was run: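 Samples were dissolved at 2 mM in water, pH 7, and left at room temperature overnight. Applied to copper grids for 5 min, blotted, and negatively stained with NanoVan for 30 s. Imaged by TEM at 120 kV.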

Escherichia coli [18] = experiment: Synergistic antibacterial activity against Escherichia coli K12 assessed as potentiation of vancomycin-induced antibacterial activity by measuring fold increase in vancomycin MIC incubated for 20 to 24 hrs by checkerboard broth microdilution assay relative to vancomycin alone; type: functional; conditions: time 20-24 hrs; how it was run: as §1
Escherichia coli [19] = experiment: Synergistic antibacterial activity against Escherichia coli K12 assessed as potentiation of vancomycin-induced antibacterial activity by vancomycin MIC incubated for 20 to 24 hrs by checkerboard broth microdilution assay; type: functional; conditions: time 20-24 hrs; how it was run: as §1
[20] = Cytotoxicity against HEK293 cells assessed as cell viability up to 64 ug/ml incubated for 24 hrs by XTT assay relative to control; type: toxicity, cell-based; conditions: human, up to 64 µg/mL, read-out: Activity; how it was run: as §5
Escherichia coli [21] = experiment: Ratio of MIC for Escherichia coli K12 at pH 5.5 to MIC for Escherichia coli K12 at pH 7.0
Staphylococcus aureus [22] = experiment: Ratio of MIC for methicillin-resistant Staphylococcus aureus JE2 at pH 5.5 to MIC for methicillin-resistant Staphylococcus aureus JE2 at pH 7.0
Staphylococcus aureus [23] = experiment: Antibacterial activity against methicillin-resistant Staphylococcus aureus LAC incubated for 20 to 24 hrs by broth microdilution method; type: functional; conditions: time 20-24 hrs; how it was run: as §3
Escherichia coli [24] = experiment: Synergistic antibacterial activity against Escherichia coli K12 assessed as fractional inhibitory concentration index incubated for 20 to 24 hrs in presence of rifampicin by checkerboard broth microdilution assay; type: functional; conditions: time 20-24 hrs; how it was run: as §1
Acinetobacter baumannii [25] = experiment: Synergistic antibacterial activity against Acinetobacter baumannii assessed as fractional inhibitory concentration index incubated for 20 to 24 hrs in presence of rifampicin by checkerboard broth microdilution assay; type: functional; conditions: time 20-24 hrs; how it was run: as §1
Cell membrane [26] = experiment: Induction of inner membrane permeability in Escherichia coli K12 at 8 to 16 ug/mL by propidium iodide staining based spectrofluorometry; type: subcellular; conditions: dose 8-16 µg/ml; how it was run: as §4
Staphylococcus aureus [27] = experiment: Antibacterial activity against methicillin resistant Staphylococcus aureus JE2 assessed as fold increase in MIC after 5 days by broth microdilution method relative to MIC before 5 days; type: functional; conditions: time 5 day
Escherichia coli [28] = experiment: Synergistic antibacterial activity against Escherichia coli K12 assessed as potentiation of rifampicin-induced antibacterial activity by measuring fold increase in rifampicin MIC incubated for 20 to 24 hrs by checkerboard broth microdilution assay relative to rifampicin alone; type: functional; conditions: time 20-24 hrs; how it was run: as §1
Acinetobacter baumannii [29] = experiment: Synergistic antibacterial activity against Acinetobacter baumannii assessed as potentiation of rifampicin-induced antibacterial activity by measuring fold increase in rifampicin MIC incubated for 20 to 24 hrs by checkerboard broth microdilution assay relative to rifampicin alone; type: functional; conditions: time 20-24 hrs; how it was run: as §1
Cell membrane [30] = experiment: Induction of inner membrane permeability in Escherichia coli K12 assessed as shift in bacterial zeta potential at 80 ug/ml measured after 1 hr; type: subcellular; conditions: dose 80.0 µg/ml
Cell membrane [31] = experiment: Induction of inner membrane permeability in methicillin-resistant Staphylococcus aureus JE2 assessed as shift in bacterial zeta potential at 80 ug/ml measured after 1 hr; type: subcellular; conditions: dose 80.0 µg/ml
How it was run: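 Mid-log MRSA JE2 from MHB (OD ~0.8) washed and resuspended in PBS at 5×10^7 CFU/mL, exposed to peptide at 10 × MIC for 1 h, then zeta potential measured at 25 °C; untreated cells as negative control, daptomycin and polymyxin B as reference drugs.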

| Compound | Retention_time [2] | MIC (Acinetobacter baumannii [3]) | MIC (Escherichia coli [4]) | MIC (Staphylococcus aureus [5]) | MIC (Staphylococcus aureus [6]) | Activity (Cell membrane [10]) | Activity (HEK293) | hemolysis at 1 h, 8 ug/ml [15] | Activity [16] | Activity [17] | viability at 24 h [20] | further results |
| --- | --- | --- | --- | --- | --- | --- | --- | --- | --- | --- | --- | --- |
| CCCCCCCCCCCCCCCCN[C@@H](CCCCN)C(=O)N[C@@H](Cc1c[nH]cn1)C(=O)N[C@@H](CCCCN)C(=O)N[C@@H](Cc1c[nH]cn1)C(=O)N[C@@H](CCCCN)C(=O)O (H-[X1]HKHK-OH) | 13.4 min | 64 µg/mL (≈ 71 µM) | 32 µg/mL (≈ 35.5 µM) | 64 µg/mL (≈ 71 µM) | 32 µg/mL (≈ 35.5 µM) | Active | Non-Toxic | 28.2% | 15.8 mV | Active | 100% | MIC (Escherichia coli [1]): 4 µg/mL; fractional inhibitory concentration index (FICI) (Escherichia coli [7]): 0.15; fractional inhibitory concentration index (FICI) (Acinetobacter baumannii [8]): 1; Activity (Cell membrane [9]): Active; Activity (Cell membrane [11]): Dose-Dependent Effect; Activity (Cell membrane [12]): Active; fold change (FC) (Staphylococcus aureus [13]): 8; fold change (FC) (Staphylococcus aureus [14]): 8; fold change (FC) (Escherichia coli [18]): 32; MIC (Escherichia coli [19]): 4 µg/mL; Ratio (Escherichia coli [21]): > 1; Ratio (Staphylococcus aureus [22]): > 1 |
| CCCCCCCCCCCCCCCCN[C@@H](C)C(=O)N[C@@H](C)C(=O)N[C@@H](C)C(=O)N[C@@H](CCCCN)C(=O)N[C@@H](CCCNC(=N)N)C(=O)N[C@@H](CCCCN)C(=O)N[C@@H](CCCNC(=N)N)C(=O)O (H-[X2]AAKRKR-OH) | 14.3 min | 4 µg/mL (≈ 3.9 µM) | 8 µg/mL (≈ 7.81 µM) | 8 µg/mL (≈ 7.81 µM) | 8 µg/mL (≈ 7.81 µM) | inactive | Non-Toxic | 33.3% | 10.8 mV | Active | 100% | MIC (Staphylococcus aureus [23]): 8 µg/mL (≈ 7.81 µM); fractional inhibitory concentration index (FICI) (Escherichia coli [24]): 0.62; fractional inhibitory concentration index (FICI) (Acinetobacter baumannii [25]): 0.75; Activity (Cell membrane [26]): Active; fold change (FC) (Staphylococcus aureus [27]): 2; fold change (FC) (Escherichia coli [28]): 8; fold change (FC) (Acinetobacter baumannii [29]): 2; Activity (Cell membrane [30]): Active; Activity (Cell membrane [31]): Active |
